KCNK9 inh – human KCNK9 channel inhibition; AID 488922; 1.2% of 310,000 active; B-score at 10 µM; HEK293 KCNK9, FluxOR thallium flux fluorescence; stronger effect = lower value;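 active = ratio B-score over 3 SD below the library mean, with starting fluorescence within 5 SD of its mean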;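 also: negative B-score means less thallium flux so channel inhibition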
Target sequence (Q9NPC2 whole entry, looked up): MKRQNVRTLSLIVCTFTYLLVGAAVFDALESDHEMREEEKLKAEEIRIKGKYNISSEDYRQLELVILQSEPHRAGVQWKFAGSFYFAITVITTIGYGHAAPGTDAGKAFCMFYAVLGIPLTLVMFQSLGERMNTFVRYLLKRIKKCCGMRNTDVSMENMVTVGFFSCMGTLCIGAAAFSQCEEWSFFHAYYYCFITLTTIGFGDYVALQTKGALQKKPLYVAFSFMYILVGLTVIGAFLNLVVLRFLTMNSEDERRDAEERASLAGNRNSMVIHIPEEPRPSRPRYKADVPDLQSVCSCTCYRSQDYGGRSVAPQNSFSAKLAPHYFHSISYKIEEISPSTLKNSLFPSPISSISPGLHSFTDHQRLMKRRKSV
KCNQ1 act – human KCNQ1 channel potentiation or activation. P51787. 0.35% of 310,000 active. B-score at 10 µM. CHO-K1 KCNQ1, thallium flux FluxOR fluorescence; stronger effect = higher value. AID 2648;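 active = fluorescence ratio B-score, a plate-corrected score, at least three library SD, with initial intensity B-score within 5 SD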
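Material: CHO-K1 cells stably expressing KCNQ1. Medium: assay buffer for compound exposure, DMSO matched across wells. Reagent: K+/Tl+ depolarizing stimulus. Compound dosing: single-concentration screen. Times: 37 °C overnight plating, 90-min dark dye load, 20-min compound pretreatment. Technique: FluxOR Tl+ flux fluorescence.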
KCNK3 block – human KCNK3 channel inhibition, primary screen | O14649 | CHO-KCNK3 thallium flux, FluxOR fluorescence; stronger effect = lower value | B-score at 10 µM | 0.84% of 340,000 active;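 active = B-score under library mean minus 4 SD, starting fluorescence ratio at most library mean plus 5 SD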;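 also: more negative B-score means stronger inhibition of thallium flux through KCNK3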
hERG protect – compounds protecting human hERG from proarrhythmic drug block; Q12809; CHO-hERG, FluxOR thallium flux, dofetilide IC70 present; activation (rescue from dofetilide block), less the hit threshold, % at 10 µM; 0.51% of 310,000 active;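 active = activation above the mean of controls blocked by dofetilide plus 5 SD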;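 also: thallium influx through hERG after potassium depolarization seen as dye fluorescence rise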
KCNQ1 inh – blocks the human KCNQ1 potassium channel. CHO-K1 KCNQ1, FluxOR thallium flux fluorescence; stronger effect = higher value. B-score at 10 µM. 1.3% of 310,000 active. AID 2642. P51787;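 active = compounds whose thallium flux B-score, printed positive for inhibition, exceeds three library SD while starting fluorescence stays within three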;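 also: channel opened by potassium depolarization with thallium stimulus after 20 min compound exposure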
KCNK9 inh conf – confirmation of human KCNK9 potassium channel inhibitors. HEK293 KCNK9 cells, FluxOR thallium flux fluorescence. shares compounds with KCNK9 inh. AID 492992. 43% of 4,900 active. inhibition, % at 10 µM;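 active = thallium signal inhibited by more than 5 SD of the compound-free buffer control wells, on both duplicate plates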
Kir21 sel – selectivity of KCNK9 modulators against mouse Kir2.1; AID 492993; inhibition, % at 10 µM; shares compounds with KCNK9 inh; Kir2.1 cells, FluxOR thallium flux fluorescence; 4% of 4,900 active;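 active = thallium signal drop more than 5 SD beyond the mean of the no-compound control wells, seen in both duplicate plates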;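 also: signal is fluorescence rise after thallium addition divided by baseline fluorescence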
HEK293 Tl ctr – non-induced cell nonspecific activity of KCNK9 modulators; AID 492997; shares compounds with KCNK9 inh; non-induced KCNK9-HEK293, FluxOR thallium flux; 40% of 4,900 active; inhibition, % at 10 µM;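 active = thallium signal drop beyond 5 SD of the untreated control mean, on both duplicate plates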
A number is an active result; 0 = inactive; - = not tested or not shown. Compounds with a hit are over-represented: about 3.1% of the library has one in this group of screens.

SMILES	KCNK9 inh	KCNQ1 act	KCNK3 block	hERG protect	KCNQ1 inh	KCNK9 inh conf	Kir21 sel	HEK293 Tl ctr
Cc1ccsc1C(C(=O)NCc1ccccc1)N(C(=O)c1csnn1)c1ccccc1 (stereo not drawn)	0	0	0	0	0	-	-	-
O=C(N/N=C/c1ccccc1)NC1CCCCC1	0	0	0	0	0	-	-	-
C=C1CCN([C@H](C(=O)OCc2cccc(C)c2)C(C)C)S(=O)(=O)c2ccccc21	-9	0	0	0	0	46%	0	0
CCCCn1nnc(NC(=O)C(c2ccccc2)c2ccccc2)n1	0	0	0	0	0	-	-	-
CC(C)Cn1c(SC(C)C(=O)Nc2ccc3c(c2)OCCO3)nc2ccccc2c1=O (stereo not drawn)	-8.5	0	0	0	0	0	0	0
O=c1cc(COc2ccccc2[N+](=O)[O-])nc2sccn12	0	0	-	0	0	-	-	-
Cc1cccc(N2CCN(Cc3nc(-c4ccccc4Cl)oc3C)CC2)n1	0	0	0	0	0	0	0	0
O=C(CC12CC3CC(CC(C3)C1)C2)NCC(=O)OCc1cc(=O)oc2ccc3ccccc3c12	-15	0	0	0	0	62%	0	0
CC(=O)c1ccc(OCCCCCCCOc2ccc(C(C)=O)cc2)cc1	-8.8	0	0	0	0	0	0	0
CSc1nnc(Cc2sc(-c3ccccc3)nc2-c2ccccc2)o1	-8.1	0	0	0	0	0	0	25.0%
O=C(Sc1ccc(Cl)cc1)c1cccc(Cn2cc(C(F)(F)F)ccc2=O)c1	-14	0	0	0	0	34%	0	34%
CCOc1ccc(OCC)c(NC(=O)CN2CCN(c3cccc(C)c3)CC2)c1	0	0	0	0	0	-	-	-
CC12CC(c3ccccc3O1)N(C(=O)c1ccco1)C(=S)N2c1ccc(F)cc1 (stereo not drawn)	0	0	0	0	0	-	-	-
O=C(/C=C/c1cccc([N+](=O)[O-])c1)NCc1ccccc1	0	0	0	0	0	-	-	-
O=C(CSc1ccc(Br)cc1)N1CCN(C(=O)c2ccco2)CC1	0	0	0	0	0	-	-	-
Cc1ccc(C)c(NC(=O)c2ccccc2Sc2ccc([N+](=O)[O-])cc2Cl)c1	-14	0	0	0	0	61%	0	47%
CCc1cc(=O)oc2c3c(cc(OCC(=O)N[C@H](C(=O)O)[C@H](C)CC)c12)OC(C)(C)CC3	0	0	0	0	0	-	-	-
COC(=O)c1ccccc1N/C=C/C(=O)c1ccc(Br)cc1	-12	0	0	0	0	43%	0	38%
CN(C)S(=O)(=O)c1ccc(N2CCCC2)c(C(=O)NC2CCCCC2)c1	0	0	0	0	0	0	0	0
COc1nc(Nc2cccc([N+](=O)[O-])c2)nc(OC)n1	0	0	0	0	0	-	-	-
Cc1ccc(C(CNS(=O)(=O)c2ccc(F)cc2C)N2CCN(C)CC2)cc1 (stereo not drawn)	0	0	0	0	0	-	-	-
O=C(Nc1ccc(O)c2c(=O)cc(-c3ccccc3Cl)oc12)c1ccccc1Cl	0	0	0	0	0	-	-	-
CC(C)=C(NC(=O)c1ccccc1)C(=O)NCc1ccccc1	0	0	0	0	0	-	-	-
CN(C)/C=N/c1nc(-c2ccc3ccccc3c2)cs1	0	0	0	0	0	0	0	0
CCOC(=O)c1c(CSc2ccc(C)cc2)n(C)c2cc(Br)c(O)c(CN(C)C)c12	0	0	0	0	0	-	-	-
SMILES	KCNK9 inh	KCNQ1 act	KCNK3 block	hERG protect	KCNQ1 inh	KCNK9 inh conf	Kir21 sel	HEK293 Tl ctr
CCOC(=O)N1CCN(C(=O)c2cc3n(n2)C(C(F)(F)F)CC(c2ccc4c(c2)OCO4)N3)CC1 (stereo not drawn)	0	0	0	0	0	-	-	-
COC(=O)c1ccc2c(c1)C(C)(C)C(/C=C/c1ccc(O)cc1)=[N+]2C	0	0	0	0	0	-	-	-
CC(C)Cn1c2c(c(O)c(C(=O)Nc3ncccc3O)c1=O)CCCC2	-9.7	0	0	0	0	55%	0	40%
CC(C)(C(=O)c1ccccc1)/[N+]([O-])=C/c1ccccc1	0	0	0	0	0	-	-	-
O=C(Nc1ccc(C(=O)O)cc1)Nc1ccc([N+](=O)[O-])cc1	0	0	0	0	0	-	-	-
NC(=O)CC(NC(=O)c1ccc(Br)cc1)c1ccc(N2CCC(Cc3ccccc3)CC2)c([N+](=O)[O-])c1 (stereo not drawn)	-9.5	0	0	0	0	55%	0	32%
O=C(N/N=C\c1ccccc1OCc1ccccc1)c1ccco1	0	0	0	0	0	-	-	-
O=C(Nc1ccc2c(c1)OCCO2)C1CCN(C(=O)c2ccc(Br)cc2)CC1	0	0	0	0	0	-	-	-
COC(=O)C1=C(C)NC(C)=C(C(=O)OC)C1c1ccc(-c2cccc(Cl)c2Cl)o1	0	0	0	0	0	-	-	-
CC(C)CNC(=O)N1c2ccccc2Sc2ccccc21	0	0	0	0	0	0	0	0
O=C(CCc1nnc2ccc(NCc3ccco3)nn12)N1CCN(c2ccc(F)cc2)CC1	0	0	0	0	0	-	-	-
CC1CN(c2nc3ccccc3cc2-c2ccccc2)CC(C)O1 (stereo not drawn)	0	0	0	0	0	0	0	0
O=[N+]([O-])c1ccc(O)c(/C=N/n2c(CO)nc3ccccc32)c1	0	0	0	0	0	-	-	-
CC1=CC(C)(C)NC(=S)N1c1ccc(C)c(C)c1	0	0	0	0	0	-	-	-
Cc1cc(/C=C2/C(=N)N3C(=NC2=O)SN=C3S(C)(=O)=O)c(C)n1-c1ccccc1F	0	0	0	0	0	-	-	-
Cc1cc(C)n(C(C)CNS(=O)(=O)c2ccc(C)c(C)c2)n1 (stereo not drawn)	0	0	0	0	0	-	-	-
COc1ccc(C(=O)Nc2ccccc2C(N)=O)cc1	0	0	0	0	0	-	-	-
Cc1ccc(S(=O)(=O)N2CCN(C(=O)CSc3nnnn3C)C2)cc1	0	0	0	0	0	-	-	-
CCCN(CCC)CCNC(=O)C1c2ccccc2C(=O)N(CCOC)C1c1ccc(F)cc1 (stereo not drawn)	0	0	0	0	0	-	-	-
CC(NC(=O)c1ccccc1F)c1nnc(SCC(=O)NC2=NCCS2)n1C (stereo not drawn)	0	0	0	0	0	-	-	-
N/C(=N\OC(=O)c1cccc(Cn2cc(C(F)(F)F)ccc2=O)c1)c1ccc(Cl)cc1	-12	0	0	0	0	46%	0	0
CCN1CCN(c2cc3c(nn2)Oc2ccccc2N3C)CC1	0	0	0	0	0	-	-	-

Source: PubChem
